Measurements pooled from the literature.
Compare with care: the assays were run in different laboratories.
Target: Serine/threonine-protein kinase PLK3 (PLK3, Homo sapiens, UniProt Q9H4B4)

Compound | effect on | action | technique | tested at | measurement | value
COc1cc(Nc2ncc(F)c(Nc3ccc4c(n3)NC(=O)C(C)(C)O4)n2)cc(OC)c1OC | binding | – | – | 10 µM | inhibition | 100%
N#CC1(c2ccccn2)CCN(Cc2cc(C(=O)O)c(=O)n3ccccc23)CC1 | cell-free assay | – | competition with immobilised ligand | 1 µM | remaining binding | 85%
Cn1cc(-c2cc(F)cc(N3CCn4c(cc5c4CCCC5)C3=O)c2CO)cc(Nc2ccc(N3CCN(C4COC4)CC3)cn2)c1=O | enzyme activity | inhibitor | – | 0.1 µM | inhibition | 10%
Nc1ncc(-c2nc(N3CCOCC3)nc(N3CCOCC3)n2)c(C(F)F)n1 | binding | – | competition with immobilised ligand | 10 µM | remaining binding | 83%
O=c1[nH]c2ccccc2n1C1CCN(Cc2ccc(-c3[nH]c4cc5ncnc5cc4nc3-c3ccccc3)cc2)CC1 | cell-free assay | – | – | 0.5 µM | remaining signal | 99.1%
COc1ncccc1-c1cnn2ccc(N3CCN(C(=O)OC(C)C)CC3)nc12 | binding | – | competition with immobilised ligand | 1 µM | remaining binding | 100%
CC(C)(C)c1cc(C=C(C#N)C#N)cc(Br)c1O | enzyme activity | inhibitor | – | 0.5 µM | remaining activity | 94.6%
Cc1nn(C)cc1-c1nc2c(N3CCN(Cc4ccc(Cl)cc4)CC3)c(Cl)cnc2[nH]1 | binding | – | competition with immobilised ligand | 1 µM | remaining binding | 88%
Cn1cc(-c2cccc(N3CCc4c(sc5c4CC(C)(C)C5)C3=O)c2CO)cc(Nc2ccncn2)c1=O | enzyme activity | inhibitor | – | 1 µM | inhibition | -15%
Cn1cncc1[C@@](O)(COc1ccc(C#N)cc1-c1ccc(OC(F)(F)F)cc1)c1ccc(C#N)cc1 | cell-free assay | – | competition with immobilised ligand | 1 µM | remaining binding | 88%
